The subject of assay [1] is Glycine max. Kind of assay: Inhibition of soybean LOX assessed as reduction in conversion of sodium linoleate to 13-hydroperoxylinoleic acid at 1 x 10^-4 M relative to control. In short, it runs like this:
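Soybean lipoxygenase incubated at room temperature with sodium linoleate (0.1 mM) and test compound (DMSO stocks); formation of 13-hydroperoxylinoleic acid read at 234 nm. Single-point screening at 1 × 10^-4 M; IC50 from several concentrations. At least triplicate.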

Assay [2] can be described thus: Growth inhibition of human NCI-H460 cells after 72 hrs by MTT assay. The assay is classed as functional, cell-based. The settings on record: NCI-H460, 72 h. In short, it runs like this:
(§1)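 Modified NCI DTP protocol: cells in DMEM with 10% FBS, 2 mM glutamine, antibiotics, 37 °C, 5% CO2; seeded 1 × 10^4 to 3 × 10^4 cells/ml on day 0, exposed to five 10-fold dilutions (10^-8 to 10^-4 M) for 72 h; solvent control. MTT read-out; quadruplicate points in three experiments; IC50 by linear regression of growth percentages bracketing 50%.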
On the technique in general: Tetrazolium assays rely on reduction of a dye to a coloured formazan, in cell work by metabolically active cells.

The nature of assay [3]: Growth inhibition of mouse L1210 cells after 72 hrs by MTT assay. The assay is classed as functional, cell-based. The note with it: L1210, 72 h.
Assay [4] in a line: Antioxidant activity assessed as DPPH radical scavenging activity at 100 uM after 20 mins relative to control. The assay is classed as functional. In a few lines:
(§2)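 Compound in DMSO added to DPPH in absolute ethanol, 0.1 mM final; absorbance at 517 nm after 20 and 60 min at room temperature. At least triplicate.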

Assay [5] is described as follows: Growth inhibition of human HeLa cells after 72 hrs by MTT assay. The assay is classed as functional, cell-based.
A short description of assay [6]: Growth inhibition of human Molt4/C8 cells after 72 hrs by MTT assay. The assay is classed as functional, cell-based. The settings on record: MOLT-4, 72 h.
Assay [7] in a line: Growth inhibition of human SW620 cells after 72 hrs by MTT assay. The assay is classed as functional, cell-based. The settings on record: SW-620, 72 h. In a few lines: as §1
The nature of assay [8]: Antioxidant activity assessed as inhibition of AAPH-induced linoleic acid lipid peroxidation at 1 x 10^-4 M by UV-absorbance method relative to control. The assay is classed as functional. In a few lines:
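Linoleic acid peroxidation: 16 mM sodium linoleate dispersion in 0.05 M phosphate buffer pH 7.4 at 37 °C under air, initiated by AAPH (40 mM solution); compound at 1 × 10^-4 M; oxidation followed at 234 nm. At least triplicate.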

Assay [9] in a line: Growth inhibition of human MCF7 cells after 72 hrs by MTT assay. The assay is classed as functional, cell-based. The settings on record: MCF7, 72 h. In a few lines: as §1
Assay [10] in a line: Growth inhibition of human MIAPaCa2 cells after 72 hrs by MTT assay. The settings on record: MIA PaCa-2, 72 h. The assay is classed as functional, cell-based.
Assay [11] can be described thus: Antioxidant activity assessed as DPPH radical scavenging activity at 100 uM after 60 mins relative to control. The assay is classed as functional. In short, it runs like this:
as §2

The nature of assay [12]: Growth inhibition of human CEM cells after 72 hrs by MTT assay. The note with it: CCRF-CEM. The assay is classed as functional, cell-based.

Data on 14 molecules can be found in ChEMBL document CHEMBL3875163, “Novel urea and bis-urea primaquine derivatives with hydroxyphenyl or halogenphenyl substituents: Synthesis and biological evaluation” (Eur J Med Chem, 2016).

Molecules are shown by their SMILES.

By inhibition is commonly meant the share of the control response that was lost under treatment. Usually IC50 stands for the point on the concentration scale where inhibition reaches its midpoint. Low values mean inhibition by little substance, high ones a need for much substance. On to `COc1cc(NC(C)CCCNC(=O)NNC(=O)Nc2cc(C(F)(F)F)cc(C(F)(F)F)c2)c2ncccc2c1` (stereo not drawn), for which the inhibition in assay [1] turned out to be 33.9%; in [8], 39.9%. For the same molecule, the IC50 was 18 µM in [2]; 18 µM in assay [3]; 17 µM in assay [5]; 22 µM in assay [6]; 16 µM in assay [7]; 2400 nM in assay [9]. Further, the half-inhibitory concentration (IC50) is 20 µM in assay [10] and 13 µM in assay [12]. For the same molecule, the Activity in assay [4] came to 86.8%; in assay [11] it was 88%.

Take `COc1cc(NC(C)CCCNC(=O)Nc2ccc(O)cc2)c2ncccc2c1` (stereo not drawn): the inhibition was found to be 49.9% in assay [1] and 54% in assay [8]. In addition, the IC50 in assay [2] came to 34 µM; in assay [3] it was 21 µM; in assay [5], 70 µM; in [6], 21 µM; in assay [7], 30 µM; in assay [9], 5200 nM. The half-maximal inhibitory concentration (IC50) in assay [10] was determined as 57 µM; in assay [12], 23 µM. Moreover, the Activity in assay [4] is 95.5%; in [11] it was 94.5%.

As to `COc1cc(NC(C)CCCNC(=O)NNC(=O)Nc2cccc(O)c2)c2ncccc2c1` (stereo not drawn), the inhibition was found to be 41.6% in assay [1] and 52.2% in assay [8]. The IC50 in assay [2] was more than 100 µM; in assay [3], 160 µM; in [5], 180 µM; in [6] it was 85 µM; in assay [7], 17 µM; in [9] it was 1100 nM. The IC50 in [10] came out at 129 µM; in assay [12], 143 µM. The Activity was 96.5% in assay [4] and 100% in assay [11].

As for `COc1cc(NC(C)CCCNC(=O)Nc2cccc(Cl)c2)c2ncccc2c1` (stereo not drawn), the inhibition in assay [1] was 11.8%; in [8], 84.1%. Besides, the IC50 in [2] stood at 37 µM; in [3] it was 17 µM; in assay [5], 17 µM; in [6], 21 µM; in [7], 26 µM; in assay [9] it was 11000 nM. For the same molecule, the IC50 in assay [10] was 21 µM; in assay [12], 22 µM. For the same molecule, in assay [11], the Activity turned out to be 35.7%.

`Cc1c(C)c2c(c(C)c1O)CCC(C)(C(=O)O)O2` (stereo not drawn): the inhibition in assay [8] came out at 76%.

In the case of `COc1cc(NC(C)CCCNC(=O)Nc2ccc(F)cc2)c2ncccc2c1` (stereo not drawn), the inhibition in assay [1] was 39.8%; in assay [8], 64.4%. In addition, the IC50 in assay [2] was determined as 26 µM; in assay [3], 18 µM; in assay [5], 20 µM; in assay [6], 24 µM; in assay [7], 25 µM; in assay [9], 26000 nM. Moreover, the IC50 in assay [10] came out at 21 µM; in assay [12] it was 26 µM. In addition, the Activity in assay [11] came out at 24.7%.

On to `COc1cc(NC(C)CCCNC(=O)NNC(=O)Nc2cccc(C(F)(F)F)c2)c2ncccc2c1` (stereo not drawn), for which the inhibition in [1] came to 51.4%; in assay [8], 52.6%. In addition, the half-inhibitory concentration (IC50) is 20 µM in assay [2]; 4 µM in assay [3]; 4.9 µM in [5]; 36 µM in assay [6]; 21 µM in assay [7]; 190 nM in [9]. For the same molecule, the results for the IC50 in assay [10] and in [12] were 5.6 µM and 6.9 µM, respectively. Also, the Activity in assay [4] was determined as 98.3%; in assay [11], 91.2%.

On to `COc1cc(NC(C)CCCNC(=O)NNC(=O)Nc2cccc(Cl)c2)c2ncccc2c1` (stereo not drawn), for which the inhibition in assay [1] amounted to 48.4%; in assay [8], 70.8%. Also, the IC50 in assay [2] came to 32 µM; in [3], 27 µM; in [5] it was 44 µM; in assay [6], 93 µM; in assay [7] it was 25 µM; in assay [9], 220 nM. The IC50 in assay [10] was determined as 74 µM; in assay [12] it was 81 µM. The Activity is 97.9% in assay [4] and 95.1% in assay [11].

Consider `COc1cc(NC(C)CCCNC(=O)NNC(=O)Nc2ccc(Cl)cc2)c2ncccc2c1` (stereo not drawn), for which the results for the inhibition in [1] and in [8] were 39% and 42.1%, respectively. The IC50 in assay [2] amounted to 63 µM; in assay [3], 58 µM; in assay [5] it was 120 µM; in [6], 186 µM; in assay [7], 48 µM; in [9] it was 180 nM. Besides, the values for the IC50 in assay [10] and in [12] were not below 250 µM and 108 µM, respectively. In addition, the Activity in assay [4] came out at 97.6%; in assay [11], 100%.

With `COc1cc(NC(C)CCCNC(=O)NNC(=O)Nc2ccc(O)cc2)c2ncccc2c1` (stereo not drawn), the inhibition turned out to be 33.4% in assay [1] and 61.9% in [8]. Further, the IC50 in assay [2] was more than 100 µM; in assay [3], 95 µM; in assay [5] it was 85 µM; in assay [6] it was 104 µM; in assay [7], more than 100 µM; in assay [9], 2600 nM. The IC50 in assay [10] stood at 142 µM; in assay [12] it was 111 µM. Further, the results for the Activity in assay [4] and in assay [11] were 99.3% and 100%, respectively.

As to `COc1cc(NC(C)CCCNC(=O)Nc2ccc(Cl)cc2)c2ncccc2c1` (stereo not drawn), the inhibition in assay [1] was found to be 21.6%; in assay [8], 81.9%. The IC50 was 34 µM in [2]; 19 µM in assay [3]; 18 µM in assay [5]; 24 µM in assay [6]; 28 µM in assay [7]; 12000 nM in assay [9]. In addition, the IC50 turned out to be 22 µM in [10] and 24 µM in assay [12]. In addition, the figures for the Activity in [4] and in [11] were 24% and 37%, respectively.

With `COc1cc(NC(C)CCCNC(=O)Nc2cccc(F)c2)c2ncccc2c1` (stereo not drawn), the inhibition was found to be 44.6% in assay [1] and 74.3% in [8]. In addition, the IC50 was 24 µM in [2]; 19 µM in [3]; 18 µM in assay [5]; 23 µM in assay [6]; 27 µM in assay [7]; 18000 nM in assay [9]. Also, the IC50 was determined as 22 µM in assay [10] and 21 µM in assay [12]. Further, the Activity in [11] is 26%.

As to `COc1cc(NC(C)CCCNC(=O)Nc2cccc(C(F)(F)F)c2)c2ncccc2c1` (stereo not drawn), the figures for the inhibition in assay [1] and in assay [8] were 48.3% and 71.8%, respectively. The IC50 in assay [2] was 21 µM; in assay [3] it was 9.2 µM; in [5] it was 14 µM; in assay [6], 20 µM; in assay [7] it was 22 µM; in [9], 3300 nM. Besides, the IC50 in assay [10] worked out at 17 µM; in [12], 19 µM. Further, the Activity worked out at 31.3% in [4] and 47.7% in [11].

Take `COc1cc(NC(C)CCCNC(=O)NNC(=O)Nc2ccc(Br)cc2)c2ncccc2c1` (stereo not drawn): the inhibition in assay [1] was found to be 28%. In addition, the IC50 was determined as 27 µM in assay [2]; 51 µM in [3]; 101 µM in assay [5]; 209 µM in assay [6]; 17 µM in [7]; 100 nM in assay [9]. The IC50 in [10] came to 231 µM; in assay [12] it was 110 µM. For the same molecule, the Activity is 96.9% in assay [4] and 99% in assay [11].
